This passage reports IC50 and Activity results from ChEMBL document CHEMBL1148117, “Synthesis and structure-activity relationship study of lamellarin derivatives” (J Nat Prod, 2002).

The test system of data set [1] is HeLa. Description: Cytotoxicity against human HeLa cells assessed as inhibition of colony formation after 5 to 8 days by colony assay. The data set is classed as functional, cell-based. In outline:
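HeLa cells were seeded at 100-150 cells per well and grown with a range of compound concentrations in MEM with 10% fetal calf serum for 5-8 days at 37 °C under 5% CO2/95% air. Colonies were stained with 1% methylene blue in 50% methanol and counted; a cluster of 40 or more cells counted as one colony.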

The subject of data set [2] is Human immunodeficiency virus 1. Description: Antiviral activity against HIV1 in cell cultures assessed as inhibition of viral replication. The data set is classed as functional, organism-based.
Data set [3] concerns XC. Description: Cytotoxicity against rat XC cells assessed as inhibition of colony formation after 5 to 8 days by colony assay. In kind it is functional, cell-based. Put shortly:
(§1)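 Colony-formation assay: 100-150 cells per well grown with varying concentrations of compound for 5-8 days at 37 °C under 5% CO₂/95% air. Colonies were stained with 1% methylene blue in 50% methanol and counted, with clusters of 40 or more cells scored as colonies. IC50 was estimated from dose-response curves.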

In data set [4] the test system is Vero. Description: Cytotoxicity against african green monkey Vero cells assessed as inhibition of colony formation after 5 to 8 days by colony assay. The settings on record: Chlorocebus sabaeus. The data set is classed as cell-based. In outline: as §1
Data set [5] concerns MDCK. The data set can be described thus: Cytotoxicity against MDCK cells assessed as inhibition of colony formation after 5 to 8 days by colony assay. In kind it is cell-based. The settings on record: Canis lupus familiaris. In outline: as §1
Data set [6] concerns MDCK. The data set can be described thus: Cytotoxicity against MDCK cells at 1 mM by MTT assay. In kind it is cell-based, Canis lupus familiaris. The settings on record: dog, 1000 µM.

For `COc1cc2c(cc1O)oc(=O)c1c2c(-c2ccc(OC)c(OC)c2)c2c3cc(OC)c(OC)cc3ccn21`, in data set [1], the half-maximal inhibitory concentration (IC50) came out at 2500 nM.

On to `CO[C@@]12[C@H](COC(N)=O)C3=C(C(=O)C(C)=C(N)C3=O)N1C[C@@H]1N[C@@H]12` [MITOMYCIN], for which the half-inhibitory concentration (IC50) in data set [1] was determined as 68 nM.

On to `CC(=O)Oc1ccc(-c2c3c4cc(OC(C)=O)c(OC(C)=O)cc4oc(=O)c3n3ccc4cc(OC(C)=O)c(OC(C)=O)cc4c23)cc1OC(C)=O`, for which, in data set [1], the IC50 worked out at 11000 nM.

On to `COc1ccc(-c2c3c4cc(OC)c(OS(=O)(=O)O)cc4oc(=O)c3n3ccc4cc(OC)c(OC)cc4c23)cc1O`, for which the IC50 in data set [2] came out at 8000 nM.

Turning to `COc1cc2c(cc1O)oc(=O)c1c2c(-c2ccc(O)cc2)c2c3cc(OC)c(O)cc3ccn21`, in data set [1], the half-inhibitory concentration (IC50) is 38 nM.

On to `O=c1oc2cc(O)c(O)cc2c2c(-c3ccc(O)c(O)c3)c3c4cc(O)c(O)cc4ccn3c12` [LAMELLARIN H], for which the half-maximal inhibitory concentration (IC50) in data set [1] is greater than 100000 nM.

Regarding `COc1cccc(-c2c3c4cc(OC)c(O)cc4oc(=O)c3n3ccc4cc(O)c(OC)cc4c23)c1`, the IC50 in data set [1] worked out at 70 nM.

On to `COc1ccc(-c2c3c4cc5c(cc4oc(=O)c3n3ccc4cc(OC)c(OC)cc4c23)OCO5)cc1OC`, for which the IC50 in data set [1] is greater than 100000 nM.

Consider `COc1cc(-c2c3c4ccc(O)cc4oc(=O)c3n3ccc4cc(O)c(OC)cc4c23)ccc1O`, for which, in data set [1], the 50% inhibitory concentration (IC50) amounted to 39.5 nM.

`COc1ccc2oc(=O)c3c(c(-c4ccc(O)c(OC)c4)c4c5cc(OC)c(O)cc5ccn43)c2c1`: the IC50 in data set [1] was found to be 850 nM.

Consider `COc1cc(-c2c3c4ccccc4oc(=O)c3n3ccc4cc(O)c(OC)cc4c23)ccc1O`, for which the 50% inhibitory concentration (IC50) in data set [1] turned out to be 4000 nM.

On to `COc1cc(-c2c3c4cc(OC)c(O)cc4oc(=O)c3n3ccc4cc(O)c(OC)cc4c23)ccc1O` [LAMELLARIN D], for which the IC50 in data set [1] stood at 10.5 nM; in data set [3], 12.4 nM; in data set [4], 10.5 nM; in data set [5] it was 22.5 nM. For the same compound, the Activity result in data set [6] is “Non-toxic”.

`O=c1oc2ccccc2c2c(-c3ccc(O)c(O)c3)c3c4cc(O)c(O)cc4ccn3c12`: the IC50 in data set [1] stood at 1100 nM.

Consider `COc1ccc(-c2c3c4ccccc4oc(=O)c3n3ccc4cc(OC)c(OC)cc4c23)cc1OC`, for which the IC50 amounted to 5700 nM in data set [1], 5600 nM in data set [3], 4700 nM in data set [4] and 5600 nM in data set [5].

For orientation: IC50 means the concentration that gives 50% inhibition.
